# PGC1a Ac signal: raises PGC1a acetylation signal in U2OS cells; U2OS PGC1a acetylation AlphaScreen, overnight; activation, % at 15.6 µM; hit rate 0.21% among 350,000; AID 651723;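 active means every replicate reaching activation of at least 50%, whatever the mean replicate activation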;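 further: hits raise the AlphaScreen acetylation signal above neutral controls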
#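 System: Flag-PGC1a/GCN5 U2OS cells | Quantity: 7000 cells/well | Times: Overnight compound treatment, 37 °C | Measured by: AlphaScreen proximity luminescence, anti-acetyl-lysine antibody | Dosing: One concentration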
# Numbers stand for hits; 0 = inactive. Many of the other results were omitted from the sample, so hits are more common in it than they were.
SMILES,PGC1a Ac signal
Cc1ccc(S(=O)(=O)N(C)C[C@@H]2Oc3cc(C#Cc4ccncc4)ccc3S(=O)(=O)N([C@H](C)CO)C[C@H]2C)cc1,0
CCn1c(Oc2ccccc2F)nc2c1c(=O)n(C)c(=O)n2C,0
O=C(Nc1cc(S(=O)(=O)N2CCOCC2)ccc1Cl)c1cc([N+](=O)[O-])ccc1Cl,66.8
CCSC1=N/C(=C\c2ccccc2)C(=O)N1c1ccc(OC)cc1,0
COc1ccccc1CNC(=O)C[C@@H]1CC[C@@H]2[C@H](COC[C@H](O)CN2C(=O)Nc2ccc(Cl)cc2)O1,0
COc1cccc(-c2csc(N3CCN(C(=S)Nc4ccccc4Cl)CC3)n2)c1,67
O=C(Cc1ccccn1)NCC[C@@H]1CC[C@H](NC(=O)Nc2ccc(C(F)(F)F)cc2)[C@@H](CO)O1,0
CC(C)CC#Cc1ccc2c(c1)O[C@H](CN(C)Cc1ccccc1)[C@@H](C)CN([C@H](C)CO)S2(=O)=O,0
Cc1ccc(S(=O)(=O)N(C)C[C@@H]2Oc3cc(C#Cc4ccncc4)ccc3S(=O)(=O)N([C@@H](C)CO)C[C@H]2C)cc1,0
CCOC(=O)C1(N(CC)CC)Sc2cc(C)ccc2NC1=O (stereo not given),84
Cc1ccc(N2CCN(CC(O)COC3CCCCC3)CC2)cc1 (stereo not given),82.0
NC(=O)c1oc2ccccc2c1NC(=O)C1CC(=O)N(c2ccccc2)C1 (stereo not given),0
O=C(C[C@H]1CC[C@H](NC(=O)NC2CCCCC2)[C@H](CO)O1)NCc1ccc(Cl)cc1,0
Cc1ccc(NC(=O)c2ccc([N+](=O)[O-])o2)cc1C,90
O=C(N/N=C\c1cccc([N+](=O)[O-])c1O)C1COc2ccccc2O1 (stereo not given),75
Cc1cc(OCC(=O)NNC(=O)c2cnccn2)cc(C)c1Cl,0
O=C(Nc1ccccc1-c1ccccc1)NC1CC2CCCC(C1)N2Cc1ccc(F)cc1 (stereo not given),0
O=C(Nc1c(F)cccc1F)c1ccc(-n2cncn2)nc1,53.5
C[C@H](CO)N1C[C@H](C)[C@@H](CN(C)Cc2cncnc2)Oc2cc(C#CC3CC3)ccc2S1(=O)=O,0
O=C(C[C@@H]1CC[C@@H](NS(=O)(=O)c2ccc(F)cc2)[C@H](CO)O1)N1CCN(c2ccccc2)CC1,0
CC(C)(C)c1ccc(NC(=O)N2CCCN(c3ccc([N+](=O)[O-])cn3)CC2)cc1,186
Cc1ccc(NC(=O)C2C(c3ccccc3)C2(Cl)Cl)c(C)c1 (stereo not given),0
N#Cc1ccsc1NC(=O)CSc1nnc(NC2CC2)s1,0
C[C@H](CO)N1C[C@H](C)[C@@H](CN(C)Cc2ccc3c(c2)OCO3)Oc2cc(Br)ccc2S1(=O)=O,51
COc1cc(OC)c2c(-c3cccc(-c4cccc(C)c4)c3)cc(=O)oc2c1,60
SMILES,PGC1a Ac signal
CCCC1S/C(=N/N=C/c2ccc(C)cc2)N(Cc2ccc(OC)cc2)C1=O (stereo not given),0
C[C@H]1CCCCO[C@@H](CN(C)C(=O)c2ccccc2)[C@@H](C)CN([C@@H](C)CO)C(=O)c2cc(NC(=O)Nc3ccc(F)cc3)ccc2O1,0
O=C(NNS(=O)(=O)c1ccc(F)cc1)c1ccc(S(=O)(=O)N2CCCCC2)cc1,0
COc1ccccc1CN=Cc1[nH]c2ccc(Br)c(Cl)c2c1O,52
CC(=O)c1cccc(-c2ccnc3c2CC(C(=O)NCc2ccco2)O3)c1 (stereo not given),52
FC(F)(F)c1ccc(Cl)c(-n2c(-c3cc(-c4ccco4)[nH]n3)n[nH]c2=S)c1,0
CC(C)(C)n1nnnc1CN(Cc1ccc(F)cc1)Cc1ccco1,92
CCOC(=O)N1CCN(C(=O)C(NS(=O)(=O)c2cccc3nsnc23)c2ccccc2)CC1 (stereo not given),59
CN(C)c1ccc(C(=O)NC2(N3CCC3=O)CCCC2)cc1,0
CCOc1ccc(NS(=O)(=O)c2ccc3c(c2)oc(=O)n3C)cc1,0
COc1ccc([N+](=O)[O-])c(S(=O)(=O)c2ccc(Cl)cc2)n1,0
NC(=O)c1ccc(NC(=O)C#Cc2ccccc2)cc1,203
Cc1ccsc1C(=O)Nc1cc(Cl)ccc1-n1cncn1,0
Cn1c(CO)cnc1SCC(=O)c1ccc(Cl)cc1,0
O=C(N/N=C/c1ccc(F)cc1)c1c(O)c2ccccc2[nH]c1=O,0
O=C(Cc1cccc(NC(=O)C2CCN(C(=O)c3ccccc3)CC2)c1)Nc1cccc(C(=O)N2CCCCC2)c1,0
O=C(CNc1cccc([N+](=O)[O-])c1)N/N=C/c1ccc([N+](=O)[O-])o1,92
O=C1CN(C(=O)Cn2ncc(Cl)c(Cl)c2=O)c2ccccc2N1,74
CC(C)n1c(=S)[nH]c2cc(Cl)ccc21,0
COC(=O)c1ccc(CSc2nc3c(cnn3-c3ccc(Cl)cc3)c(=O)[nH]2)o1,0
CCN(CC)C(=O)[C@H]1CC(CC(=O)NCc2cccc(C(F)(F)F)c2)C(=O)N2CCc3c([nH]c4ccccc34)[C@]12C (stereo not given in full),0
C=CS(=O)(=O)N(Cc1ccc(Cl)c(Cl)c1)C[C@@H](O)CO,65
COc1ccc2c(c1)CC/C(=C/c1cc(OC)c(OC)c(OC)c1)C2=O,0
COc1ccc(N(C)S(=O)(=O)c2cccc(C(=O)Nc3ccc(-n4cnnn4)cc3)c2)cc1,67
c1csc(CNc2ncnc3ccc(-c4ccoc4)cc23)c1,0
SMILES,PGC1a Ac signal
CC1=CC(C)(C)N2C(=O)C3(SCC(=O)N3c3ccc(F)cc3)c3cc(C)cc1c32 (stereo not given),93
COc1ccc(S(=O)(=O)N2c3ccc(F)cc3CCC2C)cc1 (stereo not given),120
CCN(CC)S(=O)(=O)c1ccc(C(=O)Nc2cc(S(=O)(=O)N3CCOCC3)ccc2O)cc1,0
COc1cccc(Cn2c(NCc3cccnc3)nc3c2c(=O)n(C)c(=O)n3C)c1,0
CC(=O)N(CCC(Cc1ccccc1)c1ccc2c(c1)OCO2)Cc1ccccc1F (stereo not given),0
Cc1cc(S(=O)(=O)NC(C)C)ccc1OCC(=O)Nc1ccc2c(c1)OCCO2,0
C[C@@H]1CN([C@@H](C)CO)C(=O)c2ccccc2-c2ccccc2CO[C@@H]1CN(C)C(=O)Nc1cccc(Cl)c1Cl,0
O=C(Nc1ccc(F)cc1)N1CC(=O)N2[C@@H](CO)[C@H](c3ccc(Br)cc3)[C@@H]2C1,0
Cc1ccc(O)c(C(=O)c2cnc3c(c2)CN(CCC(C)C)C(=O)N3)c1,70
C[C@@H]1CN([C@@H](C)CO)C(=O)CCCn2cc(nn2)CO[C@H]1CN(C)C(=O)Cc1ccccc1,0
N#Cc1c(N)c(C(=O)c2ccccc2)n2ccccc12,0
O=[N+]([O-])c1cc(F)c2cccnc2c1O,0
COc1ccc(NC(=O)N[C@@H]2CC[C@H](CCn3cc(-c4ccccc4F)nn3)O[C@@H]2CO)cc1,0
O=C(NCc1ccc2c(c1)OCO2)C1CCN(S(=O)(=O)c2cccs2)CC1,83
Nc1cc(N)nc(SCC(=O)Nc2ccccc2N2CCOCC2)n1,0
COc1ccc(S(=O)(=O)N2CC[C@@H]3[C@H](CO)Nc4ccc(-c5ccccc5F)cc4[C@@H]32)cc1,50.7
CCOc1ccc(N(C(=O)Nc2ccccc2)C2=NCCC2)cc1,0
N#Cc1c(-c2ccccc2)c(-c2ccccc2)nn(CC(=O)NNC(=O)Nc2ccc(Cl)cc2)c1=O,0
CCN1CCN(C(=O)c2c(-c3c(F)cccc3Cl)noc2C)CC1,71
COc1ccc(S(=O)(=O)Nc2ccc3c(c2)C(=O)N([C@H](C)CO)C[C@H](C)[C@H](CN(C)S(=O)(=O)c2cn(C)cn2)OCCCC[C@@H](C)O3)cc1,0
C#CC(=O)N(c1cccc(OC)c1)C(C(=O)NC1CCCC1)c1cccs1 (stereo not given),0
COc1ccc(OC)c(-n2c(-c3ccc(C)cc3)n[nH]c2=S)c1,70
CC(=O)c1cccc(NC(=O)Nc2cccnc2)c1,0
CCOC(=O)N1C/C(=C\c2ccccc2)C(=O)/C(=C/c2ccccc2)C1,497
